Source: ChEMBL document CHEMBL1641479, “2-Substituted (S)-2-(3,3-dimethyl-1-oxo-10,10a-dihydroimidazo[1,5-b]isoquinolin-2(1H,3H,5H)-yl)acetic acids: Conformational prediction, synthesis, anti-thrombotic and vasodilative evaluation” (Bioorg Med Chem, 2011)
Square brackets hold non-standard residues; d marks the D form. Peptide text beside a SMILES is read from it. Tic = O=C(O)[C@@H]1Cc2ccccc2CN1

What was measured:
[1] = Antiplatelet activity against pig platelet assessed as inhibition of ADP-induced platelet aggregation by spectrophotometry; assay type: functional, cell-based; conditions: Sus scrofa
How it was run: (§1)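 Pig blood (six pigs) spun 1000 rpm 10 min for PRP, then 1500 rpm 10 min for PPP; PRP adjusted to 2×10^8 platelets/mL with autologous PPP. Compound (final 100 µM to 1 nM, diluted in NS from DMSO/NS stock) or NS added, then inducer at final PAF 0.1 µM, ADP 10 µM, AA 350 µM or thrombin 0.1 U/mL.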

[2] = Antiplatelet activity against pig platelet assessed as inhibition of arachidonic acid-induced platelet aggregation by spectrophotometry; assay type: functional, cell-based; conditions: Sus scrofa; how it was run: as §1
[3] = Antiplatelet activity against pig platelet assessed as inhibition of PAF-induced platelet aggregation by spectrophotometry; assay type: functional, cell-based; conditions: Sus scrofa; how it was run: as §1
[4] = Antiplatelet activity against pig platelet assessed as inhibition of thrombin-induced platelet aggregation by spectrophotometry; assay type: functional, cell-based; conditions: Sus scrofa; how it was run: as §1
Rattus norvegicus [5] = experiment: Antithrombotic activity in Wistar rat assessed as thrombus weight at 10 nmol/kg, iv (reference value: 24.09 +/- 2.33 mg); assay type: functional
Aorta = experiment: Inhibition of noradrenaline-induced contraction in Wistar rat thoracic aortic ring assessed as vasorelaxant activity at 300 uM treated after noradrenaline challenge; assay type: functional; design: scale not given: the % may be the effect or the level left
How it was run: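 Male Wistar rats, 250–300 g, were decapitated and aortic strips were mounted in 37 °C Krebs solution (pH 7.4) gassed with 95% O2/5% CO2, connected to a tension transducer. Strips were contracted with 59 µM noradrenaline, washed, stabilised 30 min, then re-contracted with 59 µM noradrenaline. At peak contraction, compound in ethanol or ethanol alone was added and relaxation was recorded.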

Rattus norvegicus [6] = experiment: Antithrombotic activity in Wistar rat assessed as thrombus weight at 15 umol/kg, iv (reference value: 28.54 +/- 2.62 mg); assay type: functional
[7] = Antiplatelet activity against pig platelet assessed as inhibition of ADP-induced platelet aggregation at 10 uM by spectrophotometry; assay type: functional; conditions: Sus scrofa; how it was run: as §1
[8] = Antiplatelet activity against pig platelet assessed as inhibition of arachidonic acid-induced platelet aggregation at 10 uM by spectrophotometry; assay type: functional; conditions: Sus scrofa; how it was run: as §1
[9] = Antiplatelet activity against pig platelet assessed as inhibition of PAF-induced platelet aggregation at 10 uM by spectrophotometry; assay type: functional; conditions: Sus scrofa; how it was run: as §1
[10] = Antiplatelet activity against pig platelet assessed as inhibition of thrombin-induced platelet aggregation at 10 uM by spectrophotometry; assay type: functional; conditions: Sus scrofa; how it was run: as §1
Rattus norvegicus [11] = experiment: Antithrombotic activity in Wistar rat assessed as thrombus weight at 15 umol/kg, iv (reference value: 25.99 +/- 2.41 mg); assay type: functional

| SMILES | Activity (Aorta) [%] | Activity (Rattus norvegicus [6]) [mg] | inhibition at 10 µM [7] [%] | inhibition at 10 µM [8] [%] | inhibition at 10 µM [9] [%] | inhibition at 10 µM [10] [%] | Activity (Rattus norvegicus [11]) [mg] | other results |
| --- | --- | --- | --- | --- | --- | --- | --- | --- |
| CC(O)[C@@H](C(=O)O)N1C(=O)[C@@H]2Cc3ccccc3CN2C1(C)C (stereo partly specified) | 9.98 |  |  |  |  |  |  | IC50 [1]: 0.207 µM; IC50 [2]: 0.335 µM; IC50 [3]: 0.6 µM; IC50 [4]: 0.698 µM; Activity (Rattus norvegicus [5]): 16.04 mg |
| O=C(O)[C@@H](NC(=O)[C@@H]1Cc2ccccc2CN1)NC1CCC1 |  | 20.25 |  |  |  |  |  | IC50 [1]: 0.364 µM; IC50 [2]: 0.103 µM; IC50 [3]: 1.4 µM; IC50 [4]: 0.185 µM |
| C[C@H](NC(=O)[C@@H]1Cc2ccccc2CN1)C(=O)O (H-[Tic]-Ala-OH) |  | 21.4 |  |  |  |  |  |  |
| NC(=O)CC[C@H](NC(=O)[C@@H]1Cc2ccccc2CN1)C(=O)O (H-[Tic]-Gln-OH) |  | 22.08 |  |  |  |  |  |  |
| COC(=O)[C@H](CCCCNC(=O)OCc1ccccc1)N1C(=O)[C@@H]2Cc3ccccc3CN2C1(C)C | 68.21 |  | 20.9 | 33.7 | 11.2 | 18.4 | 17.14 |  |
| CSCC[C@@H](C(=O)O)N1C(=O)[C@@H]2Cc3ccccc3CN2C1(C)C | 5.58 |  |  |  |  |  |  | IC50 [1]: 0.264 µM; IC50 [2]: 0.409 µM; IC50 [3]: 0.499 µM; IC50 [4]: 0.852 µM; Activity (Rattus norvegicus [5]): 19.56 mg |
| CC1(C)N2Cc3ccccc3C[C@H]2C(=O)N1[C@@H](Cc1ccc(O)cc1)C(=O)O | 1.59 |  |  |  |  |  |  | IC50 [1]: 0.273 µM; IC50 [2]: 0.42 µM; IC50 [3]: 0.752 µM; IC50 [4]: 0.875 µM; Activity (Rattus norvegicus [5]): 20.1 mg |
| COC(=O)[C@H](CC(N)=O)N1C(=O)[C@@H]2Cc3ccccc3CN2C1(C)C | 47.89 |  | 33.9 | 30.1 | 25.8 | 19.8 | 19.54 |  |
| O=C(O)[C@H](CO)NC(=O)[C@@H]1Cc2ccccc2CN1 (H-[Tic]-Ser-OH) |  | 23.58 |  |  |  |  |  |  |
| O=C(O)CC[C@H](NC(=O)[C@@H]1Cc2ccccc2CN1)C(=O)O (H-[Tic]-Glu-OH) |  | 19.69 |  |  |  |  |  |  |
| COC(=O)[C@H](CCSC)N1C(=O)[C@@H]2Cc3ccccc3CN2C1(C)C | 43.06 |  | 34 | 30.1 | 31.9 | 36.8 | 20.11 |  |
| CSCC[C@H](NC(=O)[C@@H]1Cc2ccccc2CN1)C(=O)O (H-[Tic]-Met-OH) |  | 21.74 |  |  |  |  |  |  |
| O=C(O)C[C@H](NC(=O)[C@@H]1Cc2ccccc2CN1)C(=O)O (H-[Tic]-Asp-OH) |  | 21.67 |  |  |  |  |  |  |
| COC(=O)CC[C@@H](C(=O)OC)N1C(=O)[C@@H]2Cc3ccccc3CN2C1(C)C | 42.48 |  | 22.5 | 37.4 | 45.2 | 28 | 19.9 |  |
| COC(=O)C[C@@H](C(=O)OC)N1C(=O)[C@@H]2Cc3ccccc3CN2C1(C)C | 64.09 |  | 24.6 | 57.7 | 18.6 | 60.1 | 18.2 |  |
| COC(=O)[C@H](CC(C)C)N1C(=O)[C@@H]2Cc3ccccc3CN2C1(C)C | 74.68 |  | 31.4 | 37.5 | 29.2 | 38.3 | 14.1 |  |
| COC(=O)CN1C(=O)[C@@H]2Cc3ccccc3CN2C1(C)C | 75.35 |  | 66.1 | 58.9 | 44.5 | 10.9 | 15.21 |  |
| COC(=O)[C@H](Cc1ccccc1)N1C(=O)[C@@H]2Cc3ccccc3CN2C1(C)C | 32.18 |  | 44.5 | 46.8 | 56.3 | 57.8 | 20.62 |  |
| COC(=O)[C@H](CCCNC(=N)N[N+](=O)[O-])N1C(=O)[C@@H]2Cc3ccccc3CN2C1(C)C | 6.78 |  | 58.4 | 30.6 | 65.3 | 31.4 | 23.61 |  |
| C[C@@H](O)[C@H](NC(=O)[C@@H]1Cc2ccccc2CN1)C(=O)O (H-[Tic]-Thr-OH) |  | 21.25 |  |  |  |  |  |  |
| O=C(O)[C@H](Cc1c[nH]cn1)NC(=O)[C@@H]1Cc2ccccc2CN1 (H-[Tic]-His-OH) |  | 20.86 |  |  |  |  |  |  |
| COC(=O)[C@H](CCC(N)=O)N1C(=O)[C@@H]2Cc3ccccc3CN2C1(C)C | 38.61 |  | 31.8 | 48.1 | 25.9 | 69 | 22.7 |  |
